MT1-MMP act inh: blocks activation of human MT1-MMP | P50281 | HT1080 RFP-PRO-GFP cells, GFP/RFP ratio fluorescence, overnight; percent of plate control window, DMSO zero | GFP/RFP ratio change, % at 20 µM | 0.061% of 360,000 active | AID 651647;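 active = GFP/RFP ratio change of at least 30% with cell ATP level not reduced by more than half and red fluorescence within 50% of control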
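Assay system: RFP-PRO-GFP reporter HT1080 cells; read-out basis: GFP/RFP fluorescence ratio; benchmarks: DMSO wells and RFP-L50D-GFP cells; doses: 20 µM single dose, 1% DMSO; schedule: overnight cell settling, then overnight compound exposure, 37 °C, 5% CO2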
FGF22 binding: binders of recombinant human FGF22 by thermal shift; 1.5% of 340,000 active; SYPRO orange fluorescence; percent of sucrose octasulfate shift, DMSO zero; Q9HCT0; activity (Tm shift, normalised), % at 9.99 µM; AID 651658;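 active = mean Tm shift, scaled 0 neutral to 100 positive control, at about 1.3% or above, every replicate too, limit read from the data; inconclusive = no clear call, values can overlap the other calls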
DAGLB inh: blocks human DAGLB lipase activity | inhibition, % at 5.17 µM | HEK293T DAGLB membrane lysate, EnzChek fluorogenic substrate | 0.059% of 340,000 active | Q8NCG7 | AID 504411; in the data active = inhibition above about 34%;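 also: 0% = enzyme with vehicle and 100% = wells lacking enzyme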
Target sequence (Q8NCG7 whole entry, looked up): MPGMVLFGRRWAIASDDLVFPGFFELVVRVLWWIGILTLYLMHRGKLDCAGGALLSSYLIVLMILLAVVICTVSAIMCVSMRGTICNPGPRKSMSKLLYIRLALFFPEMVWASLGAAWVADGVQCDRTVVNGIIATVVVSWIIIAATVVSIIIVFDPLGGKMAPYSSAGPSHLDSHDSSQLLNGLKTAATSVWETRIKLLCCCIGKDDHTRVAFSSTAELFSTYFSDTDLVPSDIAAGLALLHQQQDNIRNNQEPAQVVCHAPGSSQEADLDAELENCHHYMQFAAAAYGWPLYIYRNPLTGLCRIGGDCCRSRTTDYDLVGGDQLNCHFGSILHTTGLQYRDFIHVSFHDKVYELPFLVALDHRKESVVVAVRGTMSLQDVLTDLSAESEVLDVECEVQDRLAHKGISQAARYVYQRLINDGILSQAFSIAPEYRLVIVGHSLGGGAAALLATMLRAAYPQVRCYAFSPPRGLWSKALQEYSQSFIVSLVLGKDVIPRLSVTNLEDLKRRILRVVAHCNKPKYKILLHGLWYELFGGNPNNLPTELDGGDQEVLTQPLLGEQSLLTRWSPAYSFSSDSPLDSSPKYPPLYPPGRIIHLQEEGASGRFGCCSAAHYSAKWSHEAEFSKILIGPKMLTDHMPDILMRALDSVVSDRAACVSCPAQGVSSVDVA
Exocytosis inh: blocks lytic granule exocytosis; TALL-104 LAMP-1 surface exposure, flow cytometry; cells stimulated with thapsigargin and PMA; inhibition, % at 10 µM; 0.66% of 360,000 active;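 active = inhibition above about 55%, limit read from the data; inconclusive = no clear call, values can overlap the other calls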
VLA-4 inh: inhibition in a human VLA-4 binding assay | VLA-4 expressing cells, ligand binding flow cytometry | inhibition, % (about 7 µM as worked out from the volumes in the protocol) | 0.2% of 330,000 active | AID 2557; in the data active = inhibition above about 50%
ABCB6 inh MLPCN: inhibitors of human ABC transporter ABCB6 | AID 602162 | K562-ABCB6 porphyrin accumulation, flow cytometry, 1 h; stronger effect = lower value | fluorescence ratio to DMSO, % at 10 µM | 0.19% of 360,000 active;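 active = fluorescence ratio to DMSO below 75%, the collection mean minus 3 SD; inconclusive = too few cells collected in the well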;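 also: signal is porphyrin accumulated inside mitochondria; 100% equals median channel fluorescence of DMSO control wells; lower ratio means ABCB6 inhibition with less porphyrin fluorescence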
VLA-4 mod pick: human VLA-4 allosteric modulation in cherry picked compounds | 2% of 1,300 active | shares compounds with VLA-4 inh | U937 cells, HUTS-21 LIBS mAb binding, flow cytometry; LDV ligand present at threefold Kd | inhibition, % at 6.7 µM; in the data active = inhibition above about 40%;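 also: 0% = ligand without compound and 100% = no ligand background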
Starred values were filed as active, the others as inactive; ? = inconclusive; · = not tested or not shown. Hits are enriched below; roughly 2% of the tested compounds scored in any of these assays.

SMILES	MT1-MMP act inh	FGF22 binding	DAGLB inh	Exocytosis inh	VLA-4 inh	ABCB6 inh MLPCN	VLA-4 mod pick
Cc1ccc(C)c(S(=O)(=O)Nc2ccc(C(N)=O)cc2)c1	6.0	0.2	1.1	-4.4	-5.0	90.0	-6.2
O=C(O)c1c(C(=O)O)c(-c2ccc(F)cc2)n2c1CCC2	4.9	-0.1	1.0	-2.5	43.6	98.0	-12.6
CCC(=O)N[C@@H]1CC[C@H](CC(=O)OC)O[C@@H]1CO	·	-0.1	·	·	·	·	·
O=S(=O)(Nc1ncccn1)c1ccc(Cl)cc1	-1.5	0.0	-1.9	3.4	7.9	101.0	0.0
O=C(/C=C/c1ccccc1[N+](=O)[O-])NCCCn1ccnc1	0.6	0.2	2.6	-0.2	61.5*	95.0	-4.9
COc1ccc(/C=N/NC(=O)c2cccc(NC(C)=O)c2)c(C(=O)O)c1OC	-5.3	0.0	1.3	-1.4	42.7	99.0	0.5
Cc1ccc(/C=N/NC(=O)CNC(=O)c2cccc([N+](=O)[O-])c2C)o1	4.8	43.3*	-1.4	-0.9	58.4*	96.0	5.3
COc1ccc(NC(=O)Nc2ccc3c(c2)CC(=O)N([C@H](C)CO)C[C@H](C)[C@@H](CN(C)C(=O)NC2CCCCC2)O3)cc1	·	-0.1	·	·	·	·	·
CC(NC(=O)/C(C#N)=C/c1ccc(Cl)c([N+](=O)[O-])c1)c1ccccc1 (stereo not given)	·	0.3	·	·	61.4*	·	63.3*
COC(=O)c1c(NC(=O)C2c3ccccc3Oc3ccccc32)sc(C)c1C	0.4	·	1.4	3.9	10.0	102.0	7.7
O=C(Nc1ccc(F)cc1)Nc1cccnc1	2.8	-0.1	-1.2	-4.0	-5.7	94.0	-3.0
Cc1cc(Cl)c(S(=O)(=O)N2CCCC2)cc1OCC(=O)NC1CCCCC1	-3.8	·	2.4	-1.4	68.3*	87.0	6.5
CCOc1cc(CNCCCN2CCOCC2)cc(Br)c1OCc1ccccc1Cl	-5.9	0.0	-0.3	37.1	55.7*	98.0	25.8
CC(C)Cn1c(N)c(C(=O)CSc2nnc(-c3ccco3)n2C)c(=O)n(C)c1=O	-1.3	-0.2	-0.7	-2.0	53.2*	98.0	-2.8
COc1ccc(S(=O)(=O)N[C@H]2CC[C@H](CCn3cc(-c4ccccc4F)nn3)O[C@@H]2CO)cc1	·	-0.5	·	·	·	·	·
CC(=O)c1c(C)[nH]c(C(=O)CSc2nnc(CN3CCCCCC3=O)n2-c2ccccn2)c1C	-1.4	·	1.2	1.3	6.6	95.0	·
C[C@@H]1CN([C@@H](C)CO)C(=O)c2cc(-c3ccccc3F)cnc2O[C@@H]1CN(C)C(=O)c1cnccn1	·	0.2	·	·	·	·	·
C[C@]12C=CC(=O)C=C1CC[C@@H]1[C@@H]2[C@@H](O)C[C@@]2(C)[C@H]1CC[C@]2(O)C(=O)COC(=O)CCC(=O)O	-3.0	-0.3	2.9	1.3	14.6	100.0	·
CCOC(=O)c1c(NC(=O)c2nn(CC)cc2Br)sc2c1CCCCC2	-4.5	·	-8.3	2.9	4.0	105.0	·
COC(=O)c1c(NC(=O)c2ccco2)sc2c1CCC2	-5.1	·	-10.1	34.7	92.3*	109.0	-4.9
Cc1c(NC(=O)CCC2CCCCC2)c(=O)n(-c2ccccc2)n1C	0.6	0.0	-2.4	4.4	14.5	100.0	6.7
C[C@H](CO)N1C[C@H](C)[C@H](CN(C)C(=O)Nc2ccc3c(c2)OCO3)Oc2ccc(NC(=O)c3ccncc3)cc2CC1=O	·	0.0	·	·	·	·	·
COc1ccc(C(=O)Nc2nc(CC(=O)NCCc3cccc(OC)c3)cs2)cc1	2.0	0.3	-1.6	-6.8	21.4	100.0	·
c1ccc2c(c1)-c1nc3ccccc3cc1C2N1CCCCC1 (stereo not given)	1.3	-0.3	-11.2	-2.6	·	96.0	·
COc1ccc(NC(=O)Nc2cccc3c2O[C@H](CN(C)Cc2ccccc2)[C@H](C)CN([C@H](C)CO)C3=O)cc1	·	-0.2	·	·	·	·	·
SMILES	MT1-MMP act inh	FGF22 binding	DAGLB inh	Exocytosis inh	VLA-4 inh	ABCB6 inh MLPCN	VLA-4 mod pick
Cc1ccc(C(=O)NC(=S)NCc2cccnc2)cc1C	·	0.1	-1.5	0.5	54.9*	89.0	-9.5
C[C@H](CO)N1C[C@H](C)[C@@H](CN(C)Cc2ccc(-c3ccccc3)cc2)Oc2ccc(NC(=O)Nc3ccc4c(c3)OCO4)cc2CC1=O	·	-0.1	·	·	·	·	·
Cc1cc(/C=C2/NC(=O)N(c3ccccc3)C2=O)c(C)n1-c1cccnc1	-2.9	0.1	12.8	-9.8	43.1	142.0	-11.0
Cc1cccc(NC(=O)C2CCN(C(=O)c3ccccc3C)CC2)n1	-1.5	0.0	-2.1	-8.0	-2.8	94.0	-3.2
COc1cccc2[nH]c3c(=O)n(CCCN4CCOCC4)cnc3c12	6.0	0.3	-0.4	-3.9	-0.6	93.0	10.0
O=C(C[C@H]1CC[C@H]2[C@@H](COC[C@@H](O)CN2C(=O)c2ccccc2F)O1)NCc1ccccc1	·	0.6	·	·	·	·	·
CCCCCCNC1=NCCS1	1.9	0.0	2.4	11.4	52.6*	97.0	-1.6
CCC(=O)c1cn(CC(=O)Nc2cccc(C)c2C)c2ccccc12	5.0	-0.2	-5.5	-9.2	23.2	95.0	2.9
CCOC(=O)Cn1cnc2c(nnn2-c2cccc(OC)c2)c1=O	2.3	0.1	-4.7	1.8	42.3	101.0	-27.3
CCC(=O)Nc1ccc2c(c1)C(=O)N(C)[C@@H]1CC[C@@H](CC(=O)Nc3cccc(OC)c3)O[C@H]1CO2	·	-0.2	·	·	·	·	·
O=S(=O)(Nc1ncccn1)c1ccc(F)cc1	-4.2	0.2	-1.3	-0.2	4.8	102.0	4.4
Cc1ccccc1NS(=O)(=O)c1ccc(Cl)cc1	3.9	0.0	-7.5	1.6	-7.3	107.0	0.4
CCOC(=O)/C(C#N)=C\c1cc(C)n(-c2ccccc2)c1C	0.3	·	-13.5	21.1	-1.7	104.0	·
O=[N+]([O-])c1ccc(CCn2ccnc2)cc1	4.6	-0.1	-1.1	-6.2	40.9	96.0	-5.3
COc1ccc(NC(=O)Nc2ccc3c(c2)C(=O)N([C@H](C)CO)C[C@H](C)[C@@H](CN(C)CC2CCCCC2)OCCCC[C@@H](C)O3)cc1	·	-0.1	·	·	·	·	·
Cn1cccc1C(=O)C(=O)Nc1ccccc1	6.3	·	-2.5	4.4	-1.8	105.0	·
Nc1cc(S(=O)(=O)Nc2ccc(Br)cc2)ccc1Cl	3.3	-0.2	-3.5	-1.9	-2.4	94.0	6.1
C[C@H](O)C#Cc1cnc2c(c1)C(=O)N([C@@H](C)CO)C[C@H](C)[C@@H](CN(C)CC1CCCC1)O2	·	0.0	·	·	·	·	·
Cc1cc(C)nc(SCc2nnc(SCC(=O)O)n2-c2ccccc2)n1	2.7	0.6	0.0	-1.1	8.4	96.0	·
O=C(COC(=O)c1ccccn1)Nc1ccc2c(c1)OCO2	0.7	·	-3.1	7.9	6.0	99.0	·
Cc1nc(Cc2nnc(SCC(=O)N3CC(=O)Nc4ccccc43)o2)cs1	-0.1	0.0	3.7	3.0	3.1	102.0	·

Assay outcomes from PubChem.
